Data taken from ChEMBL document CHEMBL4342508, “Discovery and Pharmacokinetics of Sulfamides and Guanidines as Potent Human Arginase 1 Inhibitors” (ACS Med Chem Lett, 2020).

Tests used:
Conditions in all cases: in vivo
[1] = Oral bioavailability in Sprague-Dawley rat at 10 mg/kg measured up to 24 hrs by LC-MS/MS analysis; type: ADME, organism-based
[2] = Clearance in Sprague-Dawley rat at 3 mg/kg, iv measured up to 24 hrs by LC-MS/MS analysis; type: ADME, organism-based
[3] = Clearance in rat; type: ADME
[4] = Oral bioavailability in rat; type: ADME, organism-based
In short: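 Male Sprague–Dawley rats were dosed at 3 mg/kg i.v. and 10 mg/kg p.o., and plasma concentrations were followed over time for up to 24 h after dosing. Oral bioavailability comes from the p.o. versus i.v. plasma exposure profiles.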

[5] = Mean residence time in BALB/c mouse at 3 mg/kg, iv measured up to 24 hrs by LC-MS/MS analysis; type: ADME, organism-based
[6] = Mean residence time in Sprague-Dawley rat at 3 mg/kg, iv measured up to 24 hrs by LC-MS/MS analysis; type: ADME, organism-based
In short: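 Male Sprague–Dawley rats dosed with the hydrochloride salt at 3 mg/kg i.v. or 10 mg/kg p.o.; plasma concentration–time profiles followed over 24 h, with PK parameters derived from them. Oral bioavailability comes from comparing the p.o. and i.v. arms.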

N[C@@H](CCCCB(O)O)C(=O)O
bioavailability [1]: 89%
clearance [2]: 2.3 mL/min/kg

C[C@H](N)C(=O)N1C[C@H](CCCB(O)O)[C@](N)(C(=O)O)C1
clearance [3]: 10 mL/min/kg
bioavailability [4]: 52%

NC(CCCCB(O)O)(CNS(N)(=O)=O)C(=O)O (configuration not stated)
MRT [5]: 48.6 min

N=C(N)NCC(N)(CCCCB(O)O)C(=O)O (configuration not stated)
MRT [5]: 15.6 min

N=C(N)NC[C@](N)(CCCCB(O)O)C(=O)O
MRT [6]: 715 min
